Measurements: ChEMBL document CHEMBL3872268, “3-Amino-thieno[2,3-b]pyridines as microtubule-destabilising agents: Molecular modelling and biological evaluation in the sea urchin embryo and human cancer cells” (Bioorg Med Chem, 2017)
Activity calls are given as the source filed them.

Experiments:
[1] = system: Paracentrotus lividus; assay: Induction of microtubule destabilization in sea urchin embryo assessed as cleavage alteration exposed 8 to 20 mins after fertilization and 45 to 55 mins before first mitotic cycle completion measured 2.5 to 5.5 hrs after fertilization
Outline: (§1)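 Gametes were obtained by intracoelomic injection of 0.5 M KCl, and eggs were fertilised in filtered seawater. Embryos were cultured at room temperature with paddle agitation (60 rpm), as a monolayer at up to 2000 embryos/mL. Eggs were exposed 8–20 min post-fertilisation to 2-fold decreasing concentrations (10 mM DMSO stock diluted 10-fold in EtOH). Cleavage was scored microscopically at 2.5–5.5 h. The read-out was the threshold concentration, in duplicate.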

[2] = system: Paracentrotus lividus; assay: Induction of microtubule destabilization in sea urchin embryo assessed as cleavage arrest exposed for 8 to 20 mins after fertilization and 45 to 55 mins before first mitotic cycle completion measured 2.5 to 5.5 hrs after fertilization; outline: as §1
[3] = Toxicity in sea urchin embryo assessed as induction of embryo disintegration at early pluteus stage; settings: paracentrotus lividus
[4] = system: Paracentrotus lividus; assay: Induction of microtubule destabilization activity in sea urchin free-swimming blastulae assessed as embryo spinning measured after 0.25 to 20 hrs; settings: Blastula
Outline: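 Free-swimming blastulae just after hatching (8–10 h post-fertilisation) were cultured in filtered seawater at room temperature. They were treated with 2-fold decreasing concentrations (DMSO stock diluted 10-fold in EtOH; final DMSO ≤0.05%, EtOH ≤1%). Spinning and lack of forward movement were observed by light microscopy after 15 min to 20 h. The value is the effective threshold concentration, from duplicate measurements.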

[5] = Toxicity in sea urchin embryo assessed as induction of embryo death at early pluteus stage; settings: paracentrotus lividus
[6] = Growth inhibition of human NCI60 cells at 10 uM incubated for 48 hrs by sulforhodamine B assay relative to control; format: functional; settings: NCI60, 48 h, read-out: GI
Outline: (§2)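 NCI Developmental Therapeutics Program panel of sixty human tumour cell lines. Compounds were screened first at a single 10 μM dose (percent growth inhibition), and dose-response curves were run for active ligands. GI50 is the concentration giving 50% growth inhibition, reported as the mean across the 60 lines.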

[7] = system: Paracentrotus lividus; assay: Induction of microtubule destabilization in sea urchin embryo assessed as formation of tuberculate eggs for 8 to 20 mins after fertilization and 45 to 55 mins before first mitotic cycle completion measured 2.5 to 5.5 hrs after fertilization
Outline: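 Sea urchin gametes were obtained by intracoelomic 0.5 M KCl injection, and embryos were cultured in filtered seawater at room temperature at up to 2000 embryos/mL. Fertilised eggs were exposed to 2-fold decreasing concentrations from 10 mM DMSO stocks diluted 10-fold in 96% EtOH. Final DMSO was kept ≤0.05% and EtOH ≤1%. Microscopic scoring gave the EC, the threshold causing 100% cleavage alteration, in duplicate.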

[8] = Growth inhibition of human NCI60 cells incubated for 48 hrs by sulforhodamine B assay; format: functional; settings: NCI60, 48 h; outline: as §2
[9] = system: Paracentrotus lividus; assay: Induction of microtubule destabilization in sea urchin embryo assessed as developmental retardation at later stages of development
[10] = system: Paracentrotus lividus; assay: Induction of microtubule destabilization in sea urchin embryo assessed as alteration at later stages of development

In the case of `Nc1c(C(=O)c2ccc(Cl)cc2)sc2nc(-c3cccs3)ccc12`, the EC [1] is reported as greater than 4 µM, the EC [2] is reported as greater than 4 µM and the Activity [3] is reported as “Toxic”. For the same compound, the EC [4] was greater than 4 µM and the Activity [5] was “Toxic”.
`COc1ccc(C(=O)c2sc3nc4c(cc3c2N)CCCC4)cc1OC` gave an EC [1] of 0.5 µM, an inhibition of growth at 10 µM [6] of 60.5% and an EC [2] of 4 µM. For the same compound, the Activity [7] was “Active”, the GI50 [8] was 3.24 µM and the EC [4] was greater than 5 µM.
With `N#Cc1cc2c(N)c(C(=O)c3ccc(Cl)cc3)sc2nc1N` the EC [1] was greater than 4 µM, the inhibition of growth at 10 µM [6] was 0.5% and the Activity [9] was “Active”. For the same compound, the EC [2] was greater than 4 µM, the EC [4] was greater than 4 µM and the Activity [10] was “Active”.
`Cc1cc(C)c2c(N)c(C(=O)c3ccc4c(c3)OCCO4)sc2n1` showed an EC [1] of 1 µM, an inhibition of growth at 10 µM [6] of 2% and an EC [2] greater than 4 µM. The EC [4] was greater than 4 µM.
For `COc1ccc(C(=O)c2sc3nc(-c4ccccc4OC)ccc3c2N)cc1OC`, the inhibition of growth at 10 µM [6] was 43.5% and the GI50 [8] was 7.94 µM.
For `COc1ccc(C(=O)c2sc3nc4c(c(-c5ccccc5)c3c2N)CCCC4)cc1OC`, the EC [1] was greater than 4 µM, the Activity [9] was “Active” and the EC [2] was greater than 4 µM. For the same compound, the EC [4] was greater than 4 µM and the Activity [10] was “Active”.
With `Nc1c(C(=O)Nc2cccc(C(F)(F)F)c2)sc2nc3c(cc12)CCCCC3` the EC [1] was greater than 4 µM, the EC [2] was greater than 4 µM and the EC [4] was greater than 4 µM.
Compound `Nc1c(C(=O)c2ccc(Br)cc2)sc2ncccc12` has an EC [1] of 1 µM, an EC [2] greater than 4 µM and an EC [4] greater than 4 µM.
With `Cc1ccc(C(=O)c2sc3nc4c(cc3c2N)CCCC4)c(C)c1` the EC [1] was 0.05 µM, the inhibition of growth at 10 µM [6] was 78.9% and the EC [2] was 0.2 µM. For the same compound, the Activity [7] was “Active”, the GI50 [8] was 0.28 µM and the EC [4] was greater than 5 µM.
`Cc1cccc(NC(=O)c2sc3nc4c(cc3c2N)CCCC4)c1C` showed an EC [1] of 0.01 µM, an EC [2] of 0.1 µM and an EC [4] of 0.5 µM.
`Cc1ccc(C(=O)c2sc3nc4c(cc3c2N)CCCC4)cc1` gave an EC [1] of 0.02 µM, an inhibition of growth at 10 µM [6] of 16.4% and an EC [2] of 2 µM. For the same compound, the Activity [7] was “Active” and the EC [4] was greater than 4 µM.
For `Nc1c(C(=O)c2ccc3c(c2)OCO3)sc2nc(-c3ccncc3)ccc12`, the EC [1] was greater than 4 µM, the Activity [9] was “Active” and the EC [2] was greater than 4 µM. The EC [4] was greater than 4 µM and the Activity [10] was “Active”.
In the case of `COc1ccc(C(=O)c2sc3nc(-c4cccs4)ccc3c2N)cc1`, the EC [1] is reported as greater than 4 µM, the EC [2] is reported as greater than 4 µM and the Activity [3] is reported as “Toxic”. The EC [4] was greater than 4 µM and the Activity [5] was “Toxic”.
`COc1ccc(C(=O)c2sc3nc(N)c(C#N)cc3c2N)cc1OC` gave an EC [1] of 4 µM, an inhibition of growth at 10 µM [6] of 4.6% and an EC [2] greater than 4 µM. The EC [4] was greater than 4 µM.
Work on `N#Cc1cc2c(N)c(C(=O)c3ccc(F)cc3)sc2nc1N` yielded an EC [1] of 4 µM, an EC [2] greater than 4 µM and an EC [4] greater than 4 µM.
For `Cc1ccc2c(N)c(C(=O)c3ccc(Cl)cc3)sc2n1`, the EC [1] was 0.5 µM, the inhibition of growth at 10 µM [6] was 18.4% and the EC [2] was greater than 4 µM. It also gave an EC [4] greater than 4 µM.
Compound `COc1ccc(C(=O)c2sc3nc(C)cc(C)c3c2N)cc1OC` has an EC [1] greater than 4 µM, an inhibition of growth at 10 µM [6] of 14.2% and an EC [2] greater than 4 µM. The EC [4] was greater than 4 µM.
`COc1ccc(C(=O)c2sc3nc4c(cc3c2N)CCCC4)cc1` gave an EC [1] of 0.5 µM, an EC [2] greater than 4 µM and an EC [4] greater than 5 µM.
`Cc1cccc(NC(=O)c2sc3nc4c(cc3c2N)CCC4)c1C` showed an EC [1] of 0.05 µM, an EC [2] of 0.5 µM and an EC [4] of 5 µM.
For `Nc1c(C(=O)c2ccc(Br)cc2)sc2nc3c(cc12)CCCC3`, the EC [1] was 0.5 µM, the inhibition of growth at 10 µM [6] was 8.1% and the EC [2] was greater than 4 µM. For the same compound, the EC [4] was greater than 4 µM.
`Cc1ccc(C(=O)c2sc3nc4c(cc3c2N)CCC4)cc1` gave an EC [1] of 0.2 µM, an EC [2] greater than 4 µM and an EC [4] greater than 4 µM.
`Nc1c(C(=O)c2ccc(Cl)cc2)sc2nc3c(cc12)CCCC3` gave an EC [1] of 0.5 µM, an inhibition of growth at 10 µM [6] of 7.8% and an EC [2] greater than 4 µM. The EC [4] was greater than 4 µM.
With `Nc1c(C(=O)c2ccc3c(c2)OCO3)sc2nc3c(cc12)CCCC3` the EC [1] was 0.025 µM, the EC [2] was 0.5 µM and the Activity [7] was “Active”. The EC [4] was greater than 5 µM.
For `CN1CCc2nc3sc(C(=O)c4ccccc4)c(N)c3cc2C1`, the EC [1] was 4 µM, the inhibition of growth at 10 µM [6] was 13.3% and the Activity [9] was “Active”. For the same compound, the EC [2] was greater than 4 µM, the EC [4] was greater than 4 µM and the Activity [10] was “Active”.
With `COc1ccccc1-c1ccc2c(N)c(C(=O)c3ccc4c(c3)OCO4)sc2n1` the EC [1] was greater than 4 µM, the inhibition of growth at 10 µM [6] was 37.4% and the Activity [9] was “Active”. The EC [2] was greater than 4 µM, the GI50 [8] was 5.13 µM and the EC [4] was greater than 4 µM. For the same compound, the Activity [10] was “Active”.
With `COc1ccc(C(=O)c2sc3nc4c(cc3c2N)N2CCC4CC2)cc1OC` the EC [1] was greater than 4 µM, the inhibition of growth at 10 µM [6] was 11.7% and the Activity [9] was “Active”. For the same compound, the EC [2] was greater than 4 µM, the EC [4] was greater than 4 µM and the Activity [10] was “Active”.
For `Cc1ccc(C(=O)c2sc3nc(C)ccc3c2N)cc1`, the EC [1] was 1 µM, the EC [2] was 4 µM and the Activity [7] was “Active”. For the same compound, the EC [4] was greater than 10 µM.
For `Cc1cc(C)c2c(N)c(C(=O)c3ccc(Br)cc3)sc2n1`, the EC [1] was greater than 4 µM, the EC [2] was greater than 4 µM and the EC [4] was greater than 4 µM.
With `COc1ccc(C(=O)c2sc3nc(-c4ccncc4)ccc3c2N)cc1OC` the EC [1] was 4 µM, the inhibition of growth at 10 µM [6] was 17.1% and the EC [2] was greater than 4 µM. The EC [4] was greater than 4 µM.
For `COc1ccc(C(=O)c2sc3nc4c(cc3c2N)N2CCC4CC2)cc1`, the EC [1] was greater than 4 µM, the inhibition of growth at 10 µM [6] was 11.5% and the Activity [9] was “Active”. The EC [2] was greater than 4 µM, the EC [4] was greater than 4 µM and the Activity [10] was “Active”.
`COc1ccc(C(=O)c2sc3nc(-c4cccs4)ccc3c2N)cc1OC` showed an EC [1] of 4 µM, an inhibition of growth at 10 µM [6] of 52.6% and an EC [2] greater than 4 µM. The Activity [3] was “Toxic”, the GI50 [8] was 6.31 µM and the EC [4] was greater than 4 µM. The Activity [5] was “Toxic”.
`Nc1c(C(=O)Nc2ccccc2)sc2nc3c(cc12)CCCC3` gave an EC [1] of 0.01 µM, an EC [2] of 0.05 µM and an EC [4] of 0.2 µM.
For `Nc1c(C(=O)c2ccc3c(c2)OCO3)sc2nc3c(c(C(F)(F)F)c12)CCCC3`, the EC [1] was greater than 4 µM, the Activity [9] was “Active” and the EC [2] was greater than 4 µM. The EC [4] was greater than 4 µM and the Activity [10] was “Active”.
In the case of `COC(=O)Nc1nc2cc(C(=O)c3cccs3)ccc2[nH]1` [NOCODAZOLE], the EC [1] is reported as 0.005 µM, the EC [2] is reported as 0.001 µM and the GI50 [8] is reported as 0.0389 µM. For the same compound, the EC [4] was 0.1 µM.
Work on `Nc1c(C(=O)c2ccccc2)sc2nc3c(cc12)CCCC3` yielded an EC [1] of 0.02 µM, an EC [2] of 0.2 µM and an EC [4] of 0.5 µM.
`Nc1c(C(=O)c2ccc(F)cc2)sc2nc3c(cc12)CCCC3` gave an EC [1] of 0.2 µM, an inhibition of growth at 10 µM [6] of 26.7% and an EC [2] greater than 4 µM. The EC [4] was greater than 4 µM.
`COc1ccc(C(=O)c2cc(OC)c(OC)c(OC)c2)cc1O` [PHENSTATIN] gave an EC [1] of 0.01 µM, an EC [2] of 0.05 µM and a GI50 [8] of 0.06 µM. It also gave an EC [4] of 0.5 µM.
For `Nc1c(C(=O)c2ccc(Br)cc2)sc2nc3c(cc12)CCC3`, the EC [1] was 1 µM, the inhibition of growth at 10 µM [6] was 19.3% and the EC [2] was greater than 4 µM. The EC [4] was greater than 4 µM.
`Nc1c(C(=O)c2ccccc2)sc2nc3c(cc12)N1CCC3CC1` showed an EC [1] greater than 4 µM, an inhibition of growth at 10 µM [6] of 7.3% and an EC [2] greater than 4 µM. It also gave an EC [4] greater than 4 µM.
In the case of `COc1ccc(C(=O)c2sc3nc4c(c(-c5ccncc5)c3c2N)CCCC4)cc1OC`, the EC [1] is reported as greater than 4 µM, the Activity [9] is reported as “Active” and the EC [2] is reported as greater than 4 µM. The EC [4] was greater than 4 µM and the Activity [10] was “Active”.
Compound `Nc1c(C(=O)Nc2ccccc2)sc2nc3c(cc12)CCCCC3` has an EC [1] of 0.01 µM, an EC [2] of 0.04 µM and an EC [4] of 0.2 µM.
